ChEMBL document CHEMBL1177718, “Phosphoramidate ProTides of 2'-C-methylguanosine as highly potent inhibitors of hepatitis C virus. Study of their in vitro and in vivo properties” (J Med Chem, 2010)

Assays:
[1] = system: Hepatitis C virus; assay: Antiviral activity against HCV1b infected in human HuH7 cells assessed as inhibition of viral replication after 48 hrs by luciferase reporter gene assay; format: functional, organism-based, Hepacivirus hominis; settings: genotype 1b, Huh-7, 48 h
Outline: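 Huh7 cells carrying genotype 1b bicistronic subgenomic replicon, seeded 2 × 10⁴/well without G-418; compounds added 18-24 h later, 48 h exposure; 3× or 4× serial dilutions over 0.0001-10 μM in triplicate/quadruplicate; Renilla luciferase read-out versus untreated cells; EC₅₀ by four-parameter sigmoidal nonlinear regression; at least three independent assays.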

[2] = Cytotoxicity against human HuH7 cells after 72 hrs by celltiter-glo assay; format: cell-based, Huh-7
Outline: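 Replicon 1b Huh7 cells seeded 2 × 10⁴/well; after 24 h, 11 serial 2× dilutions from 100 μM (three repeats each) with no-compound control; 72 h at 37 °C, CO₂, log-phase growth; viability by CellTiter-Glo luminescence; CC₅₀ = concentration giving 50% signal.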

[3] = species: Homo sapiens; assay: Metabolic stability in human plasma assessed as compound remaining at 1 ug/ml after 4 hrs
[4] = Metabolic stability in cynomolgus monkey plasma assessed as compound remaining at 1 ug/ml after 30 mins; format: ADME, cell-free, Macaca fascicularis; settings: read-out: Stability
Outline: (§1)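 Duplicate incubations; compound at final 1 μg/mL in plasma preincubated and kept at […]; samples taken at 30 or 240 min, quenched with ice-cold acetonitrile, centrifuged, supernatant diluted with water; parent quantified by LC-MS/MS (Polar-RP column, formic acid water/acetonitrile gradient, positive ion mode); % remaining reported.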

[5] = Metabolic stability in rat plasma assessed as compound remaining at 1 ug/ml after 4 hrs; format: ADME, cell-free; settings: read-out: Stability; outline: as §1
[6] = Metabolic stability in rat plasma assessed as compound remaining at 1 ug/ml after 30 mins; format: ADME, cell-free; settings: read-out: Stability; outline: as §1
[7] = Metabolic stability in mouse plasma assessed as compound remaining at 1 ug/ml after 30 mins; format: ADME, cell-free; settings: read-out: Stability
[8] = Metabolic stability in mouse plasma assessed as compound remaining at 1 ug/ml after 4 hrs; format: ADME, cell-free; settings: read-out: Stability
[9] = Metabolic stability in cynomolgus monkey plasma assessed as compound remaining at 1 ug/ml after 4 hrs; format: ADME, cell-free, Macaca fascicularis; settings: read-out: Stability; outline: as §1
[10] = Metabolic stability in dog plasma assessed as compound remaining at 1 ug/ml after 30 mins; format: ADME, cell-free, Canis lupus familiaris; settings: read-out: Stability; outline: as §1
[11] = species: Homo sapiens; assay: Metabolic stability in human plasma assessed as compound remaining at 1 ug/ml after 30 mins
[12] = Metabolic stability in dog plasma assessed as compound remaining at 1 ug/ml after 4 hrs; format: ADME, cell-free, Canis lupus familiaris; settings: read-out: Stability; outline: as §1
[13] = Metabolic stability in human liver S9 fraction assessed as compound remaining at 10 uM after 60 mins by HPLC analysis in presence of NADP; format: ADME, subcellular; settings: read-out: Stability
Outline: (§2)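 Liver or intestinal S9 at final 1 mg/mL in 50 mM potassium phosphate, with or without NADPH-regenerating system (1.3 mM NADP, 3.3 mM glucose-6-phosphate, 0.4 U/mL G6PDH, 3.3 mM MgCl₂); 10 min preincubation at 37 °C; compound at final 10 μM; samples at start and 60 min quenched in cold acetonitrile, centrifuged, HPLC; % parent remaining.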

[14] = Metabolic stability in human intestine S9 fraction assessed as compound remaining at 10 uM after 60 mins by HPLC analysis in presence of NADP; format: ADME, tissue-based; settings: read-out: Stability; outline: as §2
[15] = Metabolic stability in dog intestine S9 fraction assessed as compound remaining at 10 uM after 60 mins by HPLC analysis in presence of NADP; format: ADME, tissue-based, Canis lupus familiaris; settings: read-out: Stability; outline: as §2
[16] = Metabolic stability in dog intestine S9 fraction assessed as compound remaining at 10 uM after 60 mins by HPLC analysis in absence of NADP; format: ADME, tissue-based, Canis lupus familiaris; settings: read-out: Stability; outline: as §2
[17] = Metabolic stability in human intestine S9 fraction assessed as compound remaining at 10 uM after 60 mins by HPLC analysis in absence of NADP; format: ADME, tissue-based; settings: read-out: Stability; outline: as §2
[18] = Metabolic stability in dog liver S9 fraction assessed as compound remaining at 10 uM after 60 mins by HPLC analysis in presence of NADP; format: ADME, subcellular, Canis lupus familiaris; settings: read-out: Stability; outline: as §2
[19] = Metabolic stability in human liver S9 fraction assessed as compound remaining at 10 uM after 60 mins by HPLC analysis in absence of NADP; format: ADME, subcellular; settings: read-out: Stability; outline: as §2
[20] = Metabolic stability in dog liver S9 fraction assessed as compound remaining at 10 uM after 60 mins by HPLC analysis in absence of NADP; format: ADME, subcellular, Canis lupus familiaris; settings: read-out: Stability; outline: as §2

| Compound | EC50 [1] | remaining at 4 h, 1 ug/ml [3] | remaining at 0.5 h, 1 ug/ml [4] | remaining at 4 h, 1 ug/ml [5] | remaining at 0.5 h, 1 ug/ml [6] | remaining at 0.5 h, 1 ug/ml [7] | remaining at 4 h, 1 ug/ml [8] | remaining at 4 h, 1 ug/ml [9] | remaining at 0.5 h, 1 ug/ml [10] | remaining at 0.5 h, 1 ug/ml [11] | remaining at 4 h, 1 ug/ml [12] | remaining at 1 h, 10 µM [13] | remaining at 1 h, 10 µM [14] | remaining at 1 h, 10 µM [15] | remaining at 1 h, 10 µM [16] | remaining at 1 h, 10 µM [17] | remaining at 1 h, 10 µM [18] | remaining at 1 h, 10 µM [19] | remaining at 1 h, 10 µM [20] | CC50 at 72 h [2] |
| --- | --- | --- | --- | --- | --- | --- | --- | --- | --- | --- | --- | --- | --- | --- | --- | --- | --- | --- | --- | --- |
| CC(C)[C@@H](NP(=O)(OC[C@H]1O[C@@H](n2cnc3c(=O)[nH]c(N)nc32)[C@](C)(O)[C@@H]1O)Oc1cccc2ccccc12)C(=O)OCc1ccccc1 (some centres not stated) | > 3000 nM | 82% | 68% | 56% | 82% | 51% | 8% | 80% | 69% | 70% | 61% | – | – | – | – | – | – | – | – | > 100000 nM |
| CC(C)(NP(=O)(OC[C@H]1O[C@@H](n2cnc3c(=O)[nH]c(N)nc32)[C@](C)(O)[C@@H]1O)Oc1cccc2ccccc12)C(=O)OCc1ccccc1 (some centres not stated) | 1500 nM | 41% | 92% | 0% | 0% | 0% | 0% | 83% | 100% | 100% | 100% | – | – | – | – | – | – | – | – | – |
| CC(C)[C@H](NP(=O)(OC[C@H]1O[C@@H](n2cnc3c(=O)[nH]c(N)nc32)[C@](C)(O)[C@@H]1O)Oc1ccc2ccccc2c1)C(=O)OCc1ccccc1 (some centres not stated) | 1700 nM | 100% | 100% | 22% | 49% | 99% | 76% | 95% | 95% | 93% | 99% | – | – | – | – | – | – | – | – | > 100000 nM |
| CC(OC(=O)[C@@H](NP(=O)(OC[C@H]1O[C@@H](n2cnc3c(=O)[nH]c(N)nc32)[C@](C)(O)[C@@H]1O)Oc1cccc2ccccc12)C(C)C)c1ccccc1 (some centres not stated) | > 3000 nM | – | – | – | – | 100% | – | – | 100% | 97% | – | – | – | – | – | – | – | – | – | – |

Continued, in another order:

| EC50 [1] | remaining at 4 h, 1 ug/ml [3] | remaining at 0.5 h, 1 ug/ml [4] | remaining at 4 h, 1 ug/ml [5] | remaining at 0.5 h, 1 ug/ml [6] | remaining at 0.5 h, 1 ug/ml [7] | remaining at 4 h, 1 ug/ml [8] | remaining at 4 h, 1 ug/ml [9] | remaining at 0.5 h, 1 ug/ml [10] | remaining at 0.5 h, 1 ug/ml [11] | remaining at 4 h, 1 ug/ml [12] | remaining at 1 h, 10 µM [13] | remaining at 1 h, 10 µM [14] | remaining at 1 h, 10 µM [15] | remaining at 1 h, 10 µM [16] | remaining at 1 h, 10 µM [17] | remaining at 1 h, 10 µM [18] | remaining at 1 h, 10 µM [19] | remaining at 1 h, 10 µM [20] | Compound | CC50 at 72 h [2] |
| --- | --- | --- | --- | --- | --- | --- | --- | --- | --- | --- | --- | --- | --- | --- | --- | --- | --- | --- | --- | --- |
| 90 nM | – | – | – | – | – | – | – | – | – | – | – | – | – | – | – | – | – | – | C[C@H](NP(=O)(OC[C@H]1O[C@@H](n2cnc3c(=O)[nH]c(N)nc32)[C@](C)(O)[C@@H]1O)Oc1cccc2ccccc12)C(=O)OCCc1ccccc1 (some centres not stated) | > 100000 nM |
| 170 nM | – | – | – | – | 0.7% | – | – | – | – | – | 14% | 24% | 23% | 27% | 23% | 33% | 29% | 28% | C[C@H](NP(=O)(OC[C@H]1O[C@@H](n2cnc3c(=O)[nH]c(N)nc32)[C@](C)(O)[C@@H]1O)Oc1ccc2ccccc2c1)C(=O)OCc1ccccc1 (some centres not stated) | > 50000 nM |
| 170 nM | – | – | – | – | – | – | – | – | – | – | – | – | – | – | – | – | – | – | C[C@H](NP(=O)(OC[C@H]1O[C@@H](n2cnc3c(=O)[nH]c(N)nc32)[C@](C)(O)[C@@H]1O)Oc1cccc2ccccc12)C(=O)OCCCc1ccccc1 (some centres not stated) | > 100000 nM |
| 91 nM | 96% | 94% | 0% | 0% | 0% | 0% | 94% | 98% | 100% | 98% | – | – | – | – | – | – | – | – | CCCCCOC(=O)[C@H](C)NP(=O)(OC[C@H]1O[C@@H](n2cnc3c(=O)[nH]c(N)nc32)[C@](C)(O)[C@@H]1O)Oc1cccc2ccccc12 (some centres not stated) | – |
| 45 nM | 100% | 100% | 0.5% | 2.5% | 2.9% | 0% | 100% | 100% | 100% | 100% | – | – | – | – | – | – | – | – | C[C@H](NP(=O)(OC[C@H]1O[C@@H](n2cnc3c(=O)[nH]c(N)nc32)[C@](C)(O)[C@@H]1O)Oc1cccc2ccccc12)C(=O)OC1CCCCC1 (some centres not stated) | > 100000 nM |
